# The entries come from a sample that favours hits as a whole.
# T cell HTS = T cell immune modulators affecting CD8 T cell-vesicle binding; AID 2052; 2C CD8+ T cell-vesicle binding, flow cytometry; active compounds read low; actives 0.068% (n = 330,000); response (vesicle binding), % at 7 µM;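 active = response, share of CD8 T cells binding vesicles, and their 90th percentile fluorescence all below set limits, cut at about 80% in these data, passing the limit was not always enough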;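 also: values below 100% mean blocked vesicle binding to the CD8+ T cells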
#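 Material: murine 2C transgenic CD8+ T lymphocytes / Also added: QL9-peptide-loaded Drosophila micro-vesicles bearing Ld, ICAM-1 and B7-1 / Schedule: binding step 1.5 h, 37 °C, antibody labelling 20 min, ice / Signal: flow cytometry, PE anti-B7-1 (FL2) versus Alexa647 anti-CD8 (FL8), PFA-fixed / Evaluation: percent CD8+ FL2 mean versus row control / Benchmarks: naked versus QL9-loaded vesicles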
# ALR inh = blocks human ALR sulfhydryl oxidase activity | P55789 | purified ALR, DTT oxidation, H2O2 HRP-luminol luminescence | inhibition, % (concentration not given with the values) | actives 3.8% (n = 290,000) | AID 485317;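 active = mean replicate inhibition above about 79%, with every replicate also reaching it, limit read from the data; inconclusive = only one of the two criteria met; inactive = mean below limit and not every replicate reaching it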
# Target sequence (P55789 whole entry, looked up): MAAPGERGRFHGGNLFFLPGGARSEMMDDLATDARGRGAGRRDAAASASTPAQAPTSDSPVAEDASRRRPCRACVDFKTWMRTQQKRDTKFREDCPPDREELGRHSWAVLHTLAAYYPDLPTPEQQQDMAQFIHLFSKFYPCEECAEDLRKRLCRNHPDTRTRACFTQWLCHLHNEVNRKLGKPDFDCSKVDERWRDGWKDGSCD
# N-glyco inh = N-linked glycosylation inhibition; actives 0.23% (n = 360,000); reporter increase, % at 12.5 µM; D54 ERlucT glycosylation luciferase reporter, 24 h; percent of 100 nM tunicamycin response;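 active = mean luciferase reporter signal, scaled so untreated is 0 and the glycosylation-blocking control 100, at or above a set limit in every replicate; inconclusive = mean reaches the limit but not every replicate does; inactive = mean below the limit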;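 also: luciferase carries N-glycosylation sites so blocking glycosylation raises the light; 0% = median of neutral control wells and 100% = median of 100 nM tunicamycin wells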
# Starred values were filed as active, the others as inactive; i = inactive; ? = inconclusive; · = no result shown.
SMILES,T cell HTS,ALR inh,N-glyco inh
COCCN(CC(=O)Nc1ccccc1C(F)(F)F)C(=O)c1ccc(-n2cccn2)cc1,683,0,1
O=C(COC(=O)c1ccc(Br)o1)Nc1cccc(S(=O)(=O)N2CCCCCC2)c1,360,-9,0
Brc1cccc(CN2CCCCCC2)c1,135,3,0
COc1ccc(-c2nc(CS(=O)(=O)CC(=O)NCc3ccccc3Br)c(C)o2)cc1,281,98*,2
O=C(NCc1ccc(Cl)cc1)C1CCC(CNc2c(N3CCOCC3)c(=O)c2=O)CC1 (stereo not drawn),367,-2,-1
CCC[N+](C)(C)C(C)C(OC(C)=O)c1ccccc1 (stereo not drawn),259,-4,0
O=[N+]([O-])c1cc(Cc2ccccc2)cc(C=Nc2ccc(N3CCOCC3)cc2)c1O,311,97*,7
Cc1n[nH]c(=S)n1-c1cccc(Cl)c1,0,94*,2
CC(/C=N/NC(=O)CSc1ccccn1)=C\c1ccc(C(C)C)cc1,228,-1,-8
Cc1ccc(NC(=O)CS(=O)Cc2nc(-c3ccc(C)cc3)oc2C)cc1 (stereo not drawn),564,99*,3
CC(=O)NC1=C(Nc2ccc(N(C)C)cc2)C(=O)c2ccccc2C1=O,374,100*,-11
CC[C@](C)(O)c1cc2ccccc2c(=O)o1,190,-8,2
C=C(C)Cn1c(SCC(=O)N/N=C/c2c(O)ccc3ccccc23)nc2ccccc2c1=O,189,-12,-1
CN(CCCn1ccc(NC(=O)OCc2ccccc2)nc1=O)Cc1ccco1,·,·,1
CN1C(=O)/C(=C2/C=Cc3ccccc3N2CCCS(=O)(=O)O)SC1=S,334,84*,-2
CN(c1ccccc1C(=O)N1CCN(c2ccccc2)CC1)S(C)(=O)=O,192,87*,1
CC(=O)Nc1ccc(N2CCN(C(=O)c3cccs3)CC2)cc1,i,-18,2
COc1ccc(N2CCN(C(=O)C3(C)CC3(Cl)Cl)CC2)cc1 (stereo not drawn),241,99*,-2
Cc1cc(NS(=O)(=O)c2ccccc2)c([N+](=O)[O-])cc1C,250,-40,3
Cc1ccc(CSC2=NCCN2C(=O)c2ccc([N+](=O)[O-])cc2)cc1,971,-10,2
CC(C)[C@H](NC(=O)[C@@H]1CSC2c3ccccc3C(=O)N21)C(=O)NCc1ccncc1 (stereo partly drawn),350,11,-1
O=C(Nc1ccc(NC(=O)c2ccco2)cc1)c1ccco1,223,-14,-3
COc1cc2c(cc1OC)C(c1ccccc1)N(C(=O)c1ccccc1)CC2 (stereo not drawn),394,12,34*
Nc1cc(S(=O)(=O)N2CCCCC2)ccc1N1CCCCC1,i,·,-4
CCOC(=O)C1=CCC2C(=O)N(C3CCCCC3)C(=O)C12 (stereo not drawn),·,·,3
SMILES,T cell HTS,ALR inh,N-glyco inh
CC1CCN(S(=O)(=O)c2cccc(C(=O)NC3CCCCC3)c2)CC1,430,·,-1
O=c1[nH]n(-c2cccc3cccnc23)c(=O)c2ccccc12,181,-8,1
O=C(COc1ccccc1)N1CCN=C1SCc1cccnc1,114,100*,1
Cn1c(=O)c2c(nc(N/N=C/c3ccncc3)n2Cc2ccccc2)n(C)c1=O,251,97*,6
c1ccc(Cn2nnnc2C(c2ccccn2)N2CCN(c3ccccc3)CC2)cc1 (stereo not drawn),212,98*,-1
CCOc1ccc(N2C(=O)CC(N3CCc4ccccc43)C2=O)cc1 (stereo not drawn),398,10,1
COc1cccc(/C=C2\NC(=O)NC2=O)c1O,295,71,0
CSc1ccc(S(=O)(=O)N(C)Cc2ccccc2)cc1,586,·,-1
Cc1ccc2c(c1)c1c(n2CC(O)CN2CCCCC2C)CCCC1 (stereo not drawn),482,95*,0
Cc1nc2cc(N)ccc2n1-c1ccccc1,172,99*,-1
COCCNC(=O)C1(C)CCCN(C(=O)COc2ccccc2)C1 (stereo not drawn),·,·,1
c1ccc(Cn2nnnc2C(c2ccccn2)N2CCOCC2)cc1 (stereo not drawn),386,-17,2
O=S(=O)(c1ccc(Cl)s1)N1CCCc2cccc(O)c21,387,99*,-3
COc1ccc(Cn2nnnc2C(c2ccc3ncccc3c2)N2CCN(C3CCCCC3)CC2)cc1 (stereo not drawn),285,-10,-2
CCOC(=O)CSC(=S)NC(=O)c1ccc(OC)cc1,729,100*,8
CC(C)=C1SC(N2CCN(c3ccc(Cl)cc3)CC2)=NC1=O,886,4,-1
Cc1cnc(NC(=O)c2sc3ccccc3c2Cl)s1,480,-2,-21
Cc1cc(=O)[nH]c(NN=Cc2cc(Br)ccc2O)n1,·,·,-10
CC(C)CCNC(=O)CSc1nc2ccccc2s1,537,·,0
CCN(CCCNC(=O)CCNC(=O)Cn1ccc2ccccc2c1=O)c1ccccc1,·,·,3
CCOc1cccc(/C=N/Nc2nc(N3CCCC3)nc(N3CCCC3)n2)c1O,142,-13,0
O=c1oc2ccccc2n1CSc1nc2ccccc2s1,214,-10,-2
CCn1nc(C)cc1Nc1ccccc1,i,61,1
N#Cc1ccsc1NC(=O)CN1CCN(c2ccc(O)cc2)CC1,258,99*,-5
CNC(=O)c1ccsc1NC(=O)C1CCN(S(=O)(=O)c2cccs2)CC1,309,27,2
SMILES,T cell HTS,ALR inh,N-glyco inh
COc1c(Br)cc(Br)cc1/C=N/NC(=O)c1cccnc1,212,3,30*
CCOC(=O)Nc1sc2c(c1C(N)=O)CCC(C)C2 (stereo not drawn),208,-9,-1
C=Cc1ccc(Cn2c(C)c(C(=O)NCc3ccc4c(c3)OCCO4)sc2=O)cc1,·,·,-4
CCOC1=C2[C@H](c3ccc(CC)cc3)N(S(=O)(=O)c3ccc(C)cc3)C[C@H]2C(C#N)(C#N)C(C#N)(C#N)C1,·,·,33*
O=[N+]([O-])c1cnccc1NC1CCCCC1,402,-6,0
Cc1ccc(-c2nnc(Nc3ccc4c(c3)OCO4)c3ccccc23)cc1S(N)(=O)=O,374,·,-5
CN(C)c1ccc(N=Nc2cccc(F)c2)cc1,527,·,-12
CC(C)CC1C(C#N)=C(N)Oc2n[nH]c(-c3ccccc3)c21 (stereo not drawn),44*,·,-2
Cc1oc(-c2ccc(F)cc2)nc1CN1CCCC(C(=O)N2CCOCC2)C1 (stereo not drawn),·,·,2

# Screening data as filed in PubChem.
